Results from different studies.
Each line is one published result; the experiments were not run side by side.
OPRD1: Delta-type opioid receptor (OPRD1, Homo sapiens, UniProt P41143)
CA2: Carbonic anhydrase 2 (CA2, Homo sapiens, UniProt P00918)

The IC50 of COC(=O)c1cc(N(C)C(=O)c2ccn3ncc(-c4ccc(C(=O)O)cc4)c3c2)ccc1Cl is reported as over 30000 nM (Receptor tyrosine-protein kinase erbB-2 (ERBB2, Homo sapiens, UniProt P04626); enzyme activity; inhibitor).
O=C(N[C@H]1CC[C@@]2(O)[C@H]3Cc4ccc(O)c5c4[C@@]2(CCN3CC2CC2)[C@H]1O5)c1ccc(F)s1 gave a Ki of 31.4 nM (OPRD1; ligand displacement; radioligand; cell membranes).
CNC(=O)c1ccc(-c2cnn3ccc(C(=O)N(C)c4ccc(Cl)c(C(=O)OC)c4)cc23)cc1 gave an IC50 of over 30000 nM (Tyrosine-protein kinase ABL1 (ABL1, Homo sapiens, UniProt P00519); enzyme activity; inhibitor).
With CS(=O)(=O)c1ccc(C(=O)N[C@H]2CC[C@@]3(O)[C@H]4Cc5ccc(O)c6c5[C@@]3(CCN4CC3CC3)[C@H]2O6)s1 the Ki was 27 nM (OPRD1; ligand displacement; radioligand; cell membranes).
For COc1ccc(S(=O)(=O)Oc2cc(OC)ccc2C=NNC(=O)c2ccc(F)cc2)cc1, the IC50 was 141 nM (CA2; enzyme activity; inhibitor; absorbance).
For O=C1CCc2ccccc2O1, the Ki was 8900 nM (Carbonic anhydrase (Vibrio cholerae serotype O1, UniProt Q9KMP6); enzyme activity; inhibitor; stopped-flow).
COc1ccc(S(=O)(=O)Oc2ccc(C=NNC(=O)c3ccc(F)cc3)cc2OC)cc1 has an IC50 of 23.2 nM (CA2; enzyme activity; inhibitor; absorbance).
COc1ccc2[nH]c(C)c(CC[N+](C)(C)C)c2c1 gave a Ki of about 2600 nM (5-hydroxytryptamine receptor 3A (HTR3A, Homo sapiens, UniProt P46098); ligand displacement; radioligand).
